Data taken from ChEMBL document CHEMBL1157693, “Microwave assisted synthesis and antimicrobial activity of 2-quinoxalinone-3-hydrazone derivatives” (2010).
≈ marks a conversion by molar mass, not a printed value. Calls of active or inactive are those of the source. No cut-off for these calls is given here.

Experiments:
Assay type in all cases: functional
[1] = system: Klebsiella pneumoniae; test: Antibacterial activity against Klebsiella pneumoniae NCIB 418 after 72 hrs; settings: NCIB 418, 72 h
Outline: (§1)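 MIC by the Russell and Furr method, run on selected Gram-positive and Gram-negative strains. Once the agar had set and its surface had dried, nutrient agar plates were streaked with overnight broth cultures. They were incubated at 37 °C for up to 72 h and scored for presence or absence of growth.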

[2] = system: Geobacillus stearothermophilus; test: Antibacterial activity against Bacillus stearothermophilus NCIB 8222 after 72 hrs; settings: NCIB 8222, 72 h; outline: as §1
[3] = system: Klebsiella pneumoniae; test: Antibacterial activity against Klebsiella pneumoniae NCIB 418 after 24 hrs by agar well diffusion method; note: test concentration or dose not given here
Outline: (§2)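 Agar well diffusion. Clinical isolates were first checked for viability, then grown in nutrient broth for 8 h at 37 °C. About 0.2 ml of broth culture was mixed into 18 ml molten diagnostic sensitivity test agar cooled to 45 °C and poured into plates. Compounds in DMSO went into bored wells, with streptomycin as reference. Plates stood 1 h for diffusion, then were incubated upright at 37 °C for 24 h. Clear inhibition zones were read in mm.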

[4] = system: Bacillus subtilis; test: Antibacterial activity against Bacillus subtilis NCIB 3610 after 24 hrs by agar well diffusion method; outline: as §2; note: test concentration or dose not given here
[5] = system: Pseudomonas aeruginosa; test: Antibacterial activity against Pseudomonas aeruginosa NCIB 950 after 24 hrs by agar well diffusion method; outline: as §2; note: test concentration or dose not given here
[6] = system: Shigella dysenteriae; test: Antibacterial activity against Shigella dysenteriae after 72 hrs
Outline: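 MIC by agar dilution: compound-containing nutrient agar was set and surface-dried, then streaked with overnight broth culture of the clinical isolate. Incubated at 37 °C for up to 72 h and scored for presence or absence of growth. Streptomycin was the reference.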

[7] = system: Escherichia coli; test: Antibacterial activity against Escherichia coli NCIB 86 after 72 hrs; settings: NCIB 86, 72 h; outline: as §1
[8] = system: Bacillus cereus; test: Antibacterial activity against Bacillus cereus NCIB 6349 after 24 hrs by agar well diffusion method; outline: as §2; note: test concentration or dose not given here
[9] = system: Pseudomonas fluorescens; test: Antibacterial activity against Pseudomonas fluorescens NCIB 3756 after 24 hrs by agar well diffusion method; outline: as §2; note: test concentration or dose not given here
[10] = system: Geobacillus stearothermophilus; test: Antibacterial activity against Bacillus stearothermophilus NCIB 8222 after 24 hrs by agar well diffusion method; outline: as §2; note: test concentration or dose not given here
[11] = system: Bacillus subtilis; test: Antibacterial activity against Bacillus subtilis NCIB 3610 after 72 hrs; settings: NCIB 3610, 72 h; outline: as §1
[12] = system: Staphylococcus aureus; test: Antibacterial activity against Staphylococcus aureus NCIB 8588 after 72 hrs; settings: NCIB 8588, 72 h; outline: as §1
[13] = system: Candida albicans; test: Antifungal activity against Candida albicans after 3 days by agar well diffusion method
[14] = system: Escherichia coli; test: Antibacterial activity against Escherichia coli NCIB 86 after 24 hrs by agar well diffusion method; outline: as §2; note: test concentration or dose not given here
[15] = system: Staphylococcus aureus; test: Antibacterial activity against Staphylococcus aureus NCIB 8588 after 24 hrs by agar well diffusion method; outline: as §2; note: test concentration or dose not given here
[16] = system: Shigella dysenteriae; test: Antibacterial activity against Shigella dysenteriae after 24 hrs by agar well diffusion method
[17] = system: Bacillus cereus; test: Antibacterial activity against Bacillus cereus NCIB 6349 after 72 hrs; settings: NCIB 6349, 72 h; outline: as §1
[18] = system: Bacillus anthracis; test: Antibacterial activity against Bacillus anthracis after 72 hrs
[19] = system: Bacillus anthracis; test: Antibacterial activity against Bacillus anthracis after 24 hrs by agar well diffusion method

NNc1nc2ccccc2[nH]c1=O
MIC [1]: 125 µg/mL (≈ 710 µM)
MIC [2]: 15.6 µg/mL (≈ 88.5 µM)
inhibition zone (IZ) [3]: 10 mm
inhibition zone (IZ) [4]: 20 mm
inhibition zone (IZ) [5]: 15 mm
MIC [6]: 125 µg/mL (≈ 710 µM)
MIC [7]: 15.6 µg/mL (≈ 88.5 µM)
inhibition zone (IZ) [8]: 28 mm
inhibition zone (IZ) [9]: 0 mm
inhibition zone (IZ) [10]: 15 mm
MIC [11]: 15.6 µg/mL (≈ 88.5 µM)
MIC [12]: 125 µg/mL (≈ 710 µM)
inhibition zone (IZ) [13]: 18 mm
inhibition zone (IZ) [14]: 25 mm
inhibition zone (IZ) [15]: 24 mm
inhibition zone (IZ) [16]: 22 mm
MIC [17]: 15.6 µg/mL (≈ 88.5 µM)
MIC [18]: 15.6 µg/mL (≈ 88.5 µM)
inhibition zone (IZ) [19]: 24 mm

CC1CCCC/C1=N\Nc1nc2ccccc2[nH]c1=O (stereo not drawn)
MIC [1]: 7.8 µg/mL (≈ 28.9 µM)
MIC [2]: 7.8 µg/mL (≈ 28.9 µM)
inhibition zone (IZ) [3]: 15 mm
inhibition zone (IZ) [4]: 12 mm
inhibition zone (IZ) [5]: 0 mm
MIC [6]: inactive
MIC [7]: 31.3 µg/mL (≈ 116 µM)
inhibition zone (IZ) [8]: 13 mm
inhibition zone (IZ) [9]: 13 mm
inhibition zone (IZ) [10]: 25 mm
MIC [11]: 62.5 µg/mL (≈ 231 µM)
MIC [12]: 7.8 µg/mL (≈ 28.9 µM)
inhibition zone (IZ) [13]: 14 mm
inhibition zone (IZ) [14]: 12 mm
inhibition zone (IZ) [15]: 19 mm
inhibition zone (IZ) [16]: 0 mm
MIC [17]: 15.6 µg/mL (≈ 57.7 µM)
MIC [18]: 15.6 µg/mL (≈ 57.7 µM)
inhibition zone (IZ) [19]: 16 mm
